The results in this text go back to publication PMC9308755 (Chemmedchem, 2022).

The structures appear in SMILES notation.

For orientation: IC50 means the concentration needed to halve the response being measured. Read a high IC50 as a need for much substance. The term CLint scaled denotes a measure of how fast metabolising enzymes remove a compound, apart from limits set by blood flow. A higher CLint scaled goes with rapid turnover. As usually defined, the fraction unbound is free concentration divided by total concentration. A lower fraction unbound goes with little free substance. In general, inhibition refers to the change of the read-out against control, counted positive when it falls.

The target of series [1] is T1, mouse TRPC5 (Mus musculus, UniProt Q9QX29).
T1 sequence (Q9QX29 1-975): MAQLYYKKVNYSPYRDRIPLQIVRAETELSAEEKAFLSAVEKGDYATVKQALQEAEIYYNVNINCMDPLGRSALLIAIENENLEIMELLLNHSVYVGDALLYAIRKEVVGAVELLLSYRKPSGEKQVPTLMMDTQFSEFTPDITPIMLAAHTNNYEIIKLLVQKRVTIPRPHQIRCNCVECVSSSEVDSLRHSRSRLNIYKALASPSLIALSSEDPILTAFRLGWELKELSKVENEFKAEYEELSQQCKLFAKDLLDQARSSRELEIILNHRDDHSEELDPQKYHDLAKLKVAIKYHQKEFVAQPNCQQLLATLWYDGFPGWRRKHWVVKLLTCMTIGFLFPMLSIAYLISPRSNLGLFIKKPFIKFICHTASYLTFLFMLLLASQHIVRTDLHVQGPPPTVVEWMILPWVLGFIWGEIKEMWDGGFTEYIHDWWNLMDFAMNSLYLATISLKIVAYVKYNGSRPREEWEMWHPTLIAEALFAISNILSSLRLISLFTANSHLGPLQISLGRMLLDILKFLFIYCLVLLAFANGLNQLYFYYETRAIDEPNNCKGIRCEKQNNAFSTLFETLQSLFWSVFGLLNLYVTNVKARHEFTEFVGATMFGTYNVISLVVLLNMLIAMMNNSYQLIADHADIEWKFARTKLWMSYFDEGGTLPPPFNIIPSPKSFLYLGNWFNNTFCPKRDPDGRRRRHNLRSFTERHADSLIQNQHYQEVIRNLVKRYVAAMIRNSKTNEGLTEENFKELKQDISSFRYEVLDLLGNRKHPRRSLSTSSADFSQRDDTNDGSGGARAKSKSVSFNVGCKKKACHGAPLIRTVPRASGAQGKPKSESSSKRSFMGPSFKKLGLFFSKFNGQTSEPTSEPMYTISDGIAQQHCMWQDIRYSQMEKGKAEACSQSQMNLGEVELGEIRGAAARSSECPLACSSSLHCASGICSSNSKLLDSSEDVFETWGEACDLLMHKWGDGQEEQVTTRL
Description: Syncropatch automated patch clamp, inhibition of riluzole-induced TRPC5 currents. The format is cell-based. The settings on record: for IC50: TRPC5 IC50, riluzole (30 μM)-induced TRPC5 current; for IC50 / TRPC5 activity (in words): Syncropatch. An outline of the steps: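 Doxycycline-induced (0.5–1 μg/mL, 3 days) Flp-In T-REx-293 cells stably expressing mouse TRPC5, used in automated patch clamp. 200 ms ramps from −100 to +100 mV every 5–10 s. 30 μM riluzole activates currents and stays present with compound. Only cells with doubly-rectifying currents kept. % inhibition compares 3 ramps after vs before compound, normalized to a reference inhibitor at 3 μM. IC50 from three-parameter fit.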
In general terms: Patch clamp records ionic current or voltage across a cell membrane.

A short description of series [2]: Mouse liver microsome stability. The format is in vitro ADME. Conditions: liver microsomes.
Series [3] in a line: Human plasma protein binding. The format is in vitro ADME.
Series [4] is described as follows: Mouse plasma protein binding. In kind it is in vitro ADME.
The nature of series [5]: Human liver microsome stability. In kind it is in vitro ADME. Conditions: liver microsomes.

In series [1], `c1ccc(Cn2c(N3CCCC3)nc3ccccc32)cc1` [7 c, 1‐Benzyl‐2‐(pyrrolidin‐1‐yl)‐1H‐benzo[d]imidazole] registered an IC50 of 4.3 ± 1.63 µM. In series [2], this compound came in with a CLint scaled of 530 mL/min/kg and a mCLHEP of 77.0 mL/min/kg. Moreover, the fraction unbound in series [3] was determined as 0.044. Besides, in series [4], the fraction unbound was determined as 0.036. In series [5], this compound showed a CLint scaled of 164 mL/min/kg and a hCLHEP of 17.9 mL/min/kg.
The compound `CCCNc1nc2ccccc2n1Cc1ccccc1` [7 f, 1‐Benzyl‐N‐propyl‐1H‐benzo[d]imidazol‐2‐amine] registered an IC50 in series [1] of 0.72 ± 0.21 µM. In series [2], the CLint scaled amounted to 796 mL/min/kg and the mCLHEP worked out at 80.9 mL/min/kg. The fraction unbound in series [3] is 0.041. In addition, the fraction unbound in series [4] came to 0.108. In series [5], this compound came in with a CLint scaled of 103 mL/min/kg and a hCLHEP of 16.8 mL/min/kg.
Consider `CC(C)CCNc1nc2ccccc2n1Cc1ccccc1` [7 g, 1‐Benzyl‐N‐isopentyl‐1H‐benzo[d]imidazol‐2‐amine], for which, in series [1], the IC50 was 1.3 ± 0.31 µM.
With `CN1CCC(N2CCN(c3nc4ccccc4n3Cc3ccccc3)CC2)CC1` [7 h, 1‐Benzyl‐2‐(4‐(1‐methylpiperidin‐4‐yl)piperazin‐1‐yl)‐1H‐benzo[d]imidazole], in series [1], the “TRPC5 activity (in words)” value is recorded as “not productive”.
Same read-out and setting: as for `c1ccc(Cn2c(N3CCC4(CC3)CNC4)nc3ccccc32)cc1` [7 i, 7‐(1‐Benzyl‐1H‐benzo[d]imidazol‐2‐yl)‐2,7‐diazaspiro[3.5]nonane], the entry is “not productive”; as for `c1ccc(Cn2c(CCN3CCCC3)nc3ccccc32)cc1` [7 j, 1‐Benzyl‐2‐(2‐(pyrrolidin‐1‐yl)ethyl)‐1H‐benzo[d]imidazole], “moderate activity”.
For the compound `Fc1ccccc1Cn1c(N2CCCC2)nc2ccccc21` [9 a, 1‐(2‐Fluorobenzyl)‐2‐(pyrrolidin‐1‐yl)‐1H‐benzo[d]imidazole], the IC50 in series [1] came to 2.69 µM.
Consider `Fc1cccc(Cn2c(N3CCCC3)nc3ccccc32)c1` [9 b, 1‐(3‐Fluorobenzyl)‐2‐(pyrrolidin‐1‐yl)‐1H‐benzo[d]imidazole], for which the IC50 in series [1] came to 1.49 ± 0.31 µM.
Still for that read-out and setting: as for `Fc1ccc(Cn2c(N3CCCC3)nc3ccccc32)cc1` [9 c, 1‐(4‐Fluorobenzyl)‐2‐(pyrrolidin‐1‐yl)‐1H‐benzo[d]imidazole], the figure is 0.59 ± 0.14 µM.
The same measure, in the same setting: as for `Clc1cccc(Cn2c(N3CCCC3)nc3ccccc32)c1` [9 d, 1‐(3‐Chlorobenzyl)‐2‐(pyrrolidin‐1‐yl)‐1H‐benzo[d]imidazole], the figure is 0.72 ± 0.21 µM.
In the case of `Clc1ccc(Cn2c(N3CCCC3)nc3ccccc32)cc1` [9 e, 1‐(4‐Chlorobenzyl)‐2‐(pyrrolidin‐1‐yl)‐1H‐benzo[d]imidazole], the IC50 in series [1] was determined as 0.44 ± 0.14 µM. In series [2], this compound registered a CLint scaled of 4260 mL/min/kg and a mCLHEP of 88.2 mL/min/kg. Besides, in series [3], the fraction unbound was found to be 0.013. In series [4], this compound came in with a fraction unbound of 0.013. Also, in series [5], the CLint scaled came out at 278 mL/min/kg and the hCLHEP was determined as 18.7 mL/min/kg.
Turning to `COc1ccc(Cn2c(N3CCCC3)nc3ccccc32)cc1` [9 f, 1‐(4‐Methoxybenzyl)‐2‐(pyrrolidin‐1‐yl)‐1H‐benzo[d]imidazole], 1.15 ± 0.25 µM corresponded to half-maximal inhibition in series [1] (IC50).
On the same count and under the same terms, as for `COc1ccc(Cn2c(N3CCCC3)nc3ccccc32)cc1F` [9 g, 1‐(3‐Fluoro‐4‐methoxybenzyl)‐2‐(pyrrolidin‐1‐yl)‐1H‐benzo[d]imidazole], the figure is 1.78 ± 0.43 µM; as for `Cc1ccc(Cn2c(N3CCCC3)nc3ccccc32)cc1` [9 k, 1‐(4‐Methylbenzyl)‐2‐(pyrrolidin‐1‐yl)‐1H‐benzo[d]imidazole], 0.902 ± 0.34 µM; as for `Cc1cccc(Cn2c(N3CCCC3)nc3ccccc32)c1` [9 l, 1‐(3‐Methylbenzyl)‐2‐(pyrrolidin‐1‐yl)‐1H‐benzo[d]imidazole], 1.9 µM.
The compound `Fc1cc(Cl)ccc1Cn1c(N2CCCC2)nc2ccccc21` [9 n, 1‐(4‐Chloro‐2‐fluorobenzyl)‐2‐(pyrrolidin‐1‐yl)‐1H‐benzo[d]imidazole] returned an IC50 in series [1] of 0.84 ± 0.23 µM. For the same compound, in series [2], the CLint scaled amounted to 3200 mL/min/kg and the mCLHEP was found to be 87.6 mL/min/kg. This compound came in with a fraction unbound in series [3] of 0.01. In series [4], this compound came in with a fraction unbound of 0.0217. For the same compound, in series [5], the CLint scaled is 239 mL/min/kg and the hCLHEP is 18.5 mL/min/kg.
The compound `Clc1ccc(Cn2c(N3CCCC3)nc3ccccc32)cn1` [9 t, 1‐((6‐Chloropyridin‐3‐yl)methyl)‐2‐(pyrrolidin‐1‐yl)‐1H‐benzo[d]imidazole] gave an IC50 in series [1] of 3.11 ± 0.94 µM. For the same compound, in series [1] (read-out: % Inhibition @ 3 μM), the inhibition at 3 µM amounted to 127%.
With `O=C(c1ccccc1)n1c(N2CCCC2)nc2ccccc21` [9 u, Phenyl(2‐(pyrrolidin‐1‐yl)‐1H‐benzo[d]imidazol‐1‐yl)methanone], the “TRPC5 activity (in words)” value in series [1] is “inactive”.
Regarding `O=S(=O)(c1ccccc1)n1c(N2CCCC2)nc2ccccc21` [9 v, 1‐(Phenylsulfonyl)‐2‐(pyrrolidin‐1‐yl)‐1H‐benzo[d]imidazole], in series [1], the “TRPC5 activity (in words)” value was “inactive”.
In the case of `Cc1cc2nc(N3CCCC3)n(Cc3ccccc3)c2cc1C` [14 b, 1‐Benzyl‐5,6‐dimethyl‐2‐(pyrrolidin‐1‐yl)‐1H‐benzo[d]imidazole], in series [1], the “TRPC5 activity (in words)” value is recorded as “moderate activity” and the IC50 was determined as 12.3 µM.
`COc1ccc2c(c1)nc(N1CCCC1)n2Cc1ccccc1` [14 h, 1‐Benzyl‐5‐methoxy‐2‐(pyrrolidin‐1‐yl)‐1H‐benzo[d]imidazole] gave an IC50 in series [1] of 1.15 ± 0.33 µM.
As for `O=c1[nH]ncc(-c2ccc3c(c2)nc(N2CCCC2)n3Cc2ccccc2)c1Cl` [14 n, 5‐(1‐Benzyl‐2‐(pyrrolidin‐1‐yl)‐1H‐benzo[d]imidazol‐5‐yl)‐4‐chloropyridazin‐3(2H)‐one], in series [1], the “TRPC5 activity (in words)” value was “not as active as 1” and the IC50 was 7.55 ± 2.52 µM.
As to `CC1CCCCN1c1nc2ccccc2n1Cc1ccc(Cl)cc1` (centres unmarked) [16 a, 1‐(4‐Chlorobenzyl)‐2‐(2‐methylpiperidin‐1‐yl)‐1H‐benzo[d]imidazole], the “TRPC5 activity (in words)” value in series [1] is given as “not active”.
Still for that read-out and setting: as for `CC1CCN(c2nc3ccccc3n2Cc2ccc(Cl)cc2)CC1` [16 b, 1‐(4‐Chlorobenzyl)‐2‐(4‐methylpiperidin‐1‐yl)‐1H‐benzo[d]imidazole], the entry is “not active”; as for `O=S1(=O)CCN(c2nc3ccccc3n2Cc2ccc(Cl)cc2)CC1` [16 c, 4‐(1‐(4‐Chlorobenzyl)‐1H‐benzo[d]imidazol‐2‐yl)thiomorpholine‐1,1‐dioxide], “not active”.
In series [1], `C[C@@H]1CCCN1c1nc2ccccc2n1Cc1ccc(Cl)cc1` [16 e, (R)‐1‐(4‐Chlorobenzyl)‐2‐(2‐methylpyrrolidin‐1‐yl)‐1H‐benzo[d]imidazole] had an IC50 of 2.89 ± 0.7 µM.
